Experimental data taken from the EternaBench riboswitch data.

Tested on: MS2 coat protein
Assay: apparent Kd, MS2 coat protein; higher = weaker binding; RNA-MaP array; FMN 200 µM where present
Outline: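 Apparent Kd: the median of filtered binding-curve fits from single clusters. Designs were transcribed on Illumina sequencing-chip clusters by stalled E. coli RNA polymerase and titrated with SNAP-549-labelled MS2 coat protein from 0.7 or 1.5 nM, doubling to 3 µM, in 100 mM Tris-HCl pH 7.5, 80 mM KCl, 4 mM MgCl2, BSA, DTT, yeast tRNA and Tween-20. Each series ran without and then with constant ligand, and green signal was normalised to red-channel RNA signal and control-cluster median Fmax.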

[1] = designed as: OFF switch for flavin mononucleotide, no ligand
[2] = ligand present: flavin mononucleotide, designed as: OFF switch for flavin mononucleotide
[3] = designed as: ON switch for flavin mononucleotide, no ligand
[4] = ligand present: flavin mononucleotide, designed as: ON switch for flavin mononucleotide

Row | Sequence | apparent Kd [1] [nM] | apparent Kd [2] [nM] | apparent Kd [3] [nM] | apparent Kd [4] [nM]
1 | UUUUUACAUGAGGAUCACCCAUGUGAGGAUAUGGAUUCGCUGGCCGUAGCCAGUGGAUCCAGAAGGCGCAUGAU | 82.7 | 280 | – | –
2 | ACUUUAUAUGAGAAGGUGAAGUGGAAACAUGAGGAUCACCCAUGUAAUACGAAGCGUAUUUUUAUCAAGGAUAUCAUAUAAAGA | – | – | 10.8 | 8.81
3 | GGGCGACAUGAGGAUCACCCAUGUAACCUAAACGAAGGAUAUGGGCCUGAACGUCCAGGACCAGAAGGUCGGAAAU | – | – | 23.6 | 17.9
4 | AAAAAGUCAGGAUAUGGAAAAAAAAAAAAAAAAAAAAAAAACCAGAAGGGACAUGAGGAUCACCCAUGUAAAAA | 71.5 | 43.8 | – | –
5 | GAAUAAUAGAUCCAAUAUAUCUACAUGAGGAUCACCCAUGUGCAGGAUAUGCUAAAAUUUAAUAAGCAGAAGGGCAAGAACGGC | 54.7 | 138 | – | –
6 | GGUACUAUCACAGGAUAUGCUUUCCUUUGGGAAGCAGAAGGGUGUAACAUGAGGAUCACCCAUGUGGUGCCAGGGCGUGGGCCC | – | – | 154 | 17
7 | GGGAGACAUGAGGAUCACCCAUGUGAAAACGUGCGAGGAUAUCAAUGGAAACCAUACUGUUGAGAAGGCGUUUGUC | – | – | 100 | 55
8 | AGUGUCAUCGAGAAGGCCUCAACAUGAGGAUCACCCAUGUUGCAAAAUGGGAGGAUAUCGCAAAAACAGCUACGUUUCGUAGCA | – | – | 45.4 | 7.43
9 | GACCUGACAUAAUAAUGUAGAAAUACAUGAGGAUCACCCAUGUAGGAUAUGCAGUGGAAUACACUGCAGAAGGACAUAGUCAGG | 15.9 | 22.9 | – | –
10 | AAACACGGACAUGAGGAUCACCCAUGUGGCGAAAGCCUUGGGAGAAGGCCGAUUGCAAAGCAAUCGGAGGAUAUUCAUACCGUG | – | – | 1250 | 57
11 | AGAAAACAUGAGGAUCACCCAUGUGAGGAUAUCGAUGUCCAAGGGCGGGUGCGGGACUCGAGAAGGCACUUGGA | 76 | 64.3 | – | –
12 | CACAUUUUAACAGGAUAUGUAAGGUUGUUUAUUAUUGCAUUUACAAUUAUUACAGAAGGGUUAUACAUGAGGAUCACCCAUGUG | – | – | 15.3 | 15.5
13 | GAAACCUCAGGUUAAGGUUGACGACAUGAGGAUCACCCAUGUAGAAGGACCAAGGCGACCGUACGGUAGGAUAUACACGGGAGG | 10.8 | 24.9 | – | –
14 | GGUCGGAGCAGAGGAUAUACAUGAGGAUCACCCAUGUAAUAAAGUGAAGCCUGGAAACAGGCAAUGUAGAAGGCUGCUCCGACA | 10.8 | 70.6 | – | –
15 | CGUAGGAUCCAGAAGGCAUGAACAUGAGGAUCACCCAUGUGAAAACACAUGAGGAUAUGGAUCCUACGAAAAGUGCGAAAGCAC | – | – | 5.4 | 4.66
16 | AAACCGUAAAUGCGGGCAUGUACACAGGAUAUCCCGUGACAUGAGGAUCACCCAUGUAACACAUUGGAGAAGGGUGUUCACGUA | – | – | 177 | 19.6
17 | AUCAUGUAAGGAUAUCUUACAUGUGACUUCGGUCACUGUUCAGAGAAGGUACAUGAGGAUCACCCAUGUAGAAC | 18.8 | 28.4 | – | –
18 | GGGCCCGGAGGAUAUACAUGAGGAUCACCCAUGUACUCGGGCUCUAUUGGGCUCGGGUGUAGAAGGCCGGGCCC | 13.7 | 14.1 | – | –
19 | UGCUGGCGAGGAUAUGCUCGGGAUGCUAGUCGCGCGGUUGCACAUGAGGAUCACCCAUGUAGAAGGUGUCUGUG | 170 | 169 | – | –
20 | GGCCCGGGAGGAUAUACAUGAGGAUCACCCAUGUGCUUGAGCUUGAUCGAGUUCGAGUGUAGAAGGCCCGGGCC | 14 | 21.8 | – | –
